# Measured values of several laboratories.
# Each line is one published result; the experiments were not run side by side.
# Cell line: MDA-MB-231
# Observed: cell growth or viability
Compound,method,time,endpoint,result
COc1c(C)c2c(c(O)c1C/C=C(\C)CCC(=O)O)C(=O)OC2,,,IC50,1200 nM
CC[C@H](C)[C@@H]([C@@H](CC(=O)N1CCC[C@H]1[C@H](OC)[C@@H](C)C(=O)N[C@H](C)[C@@H](O)c1ccccc1)OC)N(C)C(=O)[C@@H](NC(=O)[C@@H](NC)C(C)C)C(C)C,CCK-8,,IC50,8.28 nM
C=CCNC1=C2C[C@@H](C)C[C@H](OC)[C@H](O)[C@@H](C)/C=C(\C)[C@H](OC(N)=O)[C@@H](OC)/C=C\C=C(/C)C(=O)NC(=CC1=O)C2=O,,72 h,IC50,19500 nM
[C-]#[O+].[C-]#[O+].[C-]#[O+].[C-]#[O+].[C-]#[O+].[C-]#[O+].[C-]#[O+].[C-]#[O+].[C-]#[O+].[C-]#[O+].[Mn].[Mn],MTT,48 h,IC50,25400 nM
CC[C@H](C)[C@@H]([C@@H](CC(=O)N1CCC[C@H]1[C@H](OC)[C@@H](C)C(=O)N[C@H](C)[C@@H](O)c1ccccc1)OC)N(C)C(=O)[C@@H](NC(=O)[C@H](C(C)C)N(C)C(=O)OCc1ccc(NC(=O)[C@H](CCCNC(N)=O)NC(=O)[C@@H](NC(=O)CCOCCOCCOCCOCCC(=O)N[C@@H]2CSSC[C@H](C(=O)O)NC(=O)CNC(=O)[C@@H](CCCNC(=N)N)NC(=O)CNC(=O)[C@@H](C(C)C)NC(=O)CNC(=O)[C@@H](C)NC(=O)[C@@H](CCCNC(=N)N)NC2=O)C(C)C)cc1)C(C)C,resazurin,24 h,IC50,120 nM
CC(=O)N[C@H]1[C@@H](O[C@@H]2O[C@H](C[C@@H](O)[C@H]3O[C@@H](n4ccc(=O)[nH]c4=O)[C@H](O)[C@@H]3O)[C@H](O)[C@H](O)[C@H]2NC(=O)/C=C/CCCCCCCCCC(C)C)O[C@H](CO)[C@@H](O)[C@@H]1O,WST-1,,IC50,170 nM
COc1ccc(NC(=O)Nc2ccc3c(c2)C=CCP(=O)(O)O3)cc1,MTT,72 h,Emax,50%
N.N.[Cl][Pt][Cl],MTT,,IC50,> 100000 nM
CCOP1(=O)CC=Cc2cc(N)ccc2O1 (stereo not drawn),MTT,72 h,Emax,10 to 15%
CC(C)=C[C@H]1C[C@H](C)[C@]2(CC[C@]3(C)C[C@H]4[C@H](C(=O)C[C@@]4(C)O)/C(C=O)=C\C[C@H]32)O1,,,IC50,58.2 nM
N.N.[Cl][Pt][Cl],MTT,48 h,IC50,40000 nM
O=C1c2ccccc2-c2c3c(cc4ccnc1c24)OCO3,MTT,75 h,IC50,49000 nM
